What all share (assay type): biochemical
Experiment [1] concerns the target rhinovirus HRV3C protease (Human rhinovirus 14, UniProt P03303). The experiment is described as follows: 3CLpro and HRV3C duplex SAMDI-MS assay, HRV3C readout. In outline: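 Enzymes preincubated 30 min with test compound. Biotinylated cognate peptides added (10 µM each, final). Reaction ran 30 min, then formic acid quench and bicarbonate neutralisation. Captured on SAMDI chips for 1 h; product conversion AUCprod/(AUCInt Stnd + AUCprod).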

Another experiment addresses Human Cathepsin L (Homo sapiens, UniProt P07711). The experiment is described as follows: Human cathepsin L assay. Particulars: FRET Cathepsin L IC50, 10 pM human cathepsin L, 2 μM Z-FR-AMC, pH 5.5. An outline of the steps: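 Human enzyme, 10 pM final, preincubated 30 min with test compound at ambient temperature in 20 mM sodium acetate, 1 mM EDTA, 0.005% Brij-35, 5 mM DTT, pH5.5. Started with 2 μM Z-FR-AMC (final). Fluorescence (355/460 excitation/emission) read at 2-min intervals over 30 min. IC50 from four-parameter curve fit.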

The target of another experiment is SARS-CoV-2 3CLpro (Severe acute respiratory syndrome coronavirus 2, UniProt P0DTD1). Particulars: duplex SAMDI-MS assay.

Where only a bound is given, the exact number is not on record here.

2 compounds from paper PMC7839511 (Antiviral Research, 2021) can be followed below.

Chain of Human Cathepsin L (P07711 114-333): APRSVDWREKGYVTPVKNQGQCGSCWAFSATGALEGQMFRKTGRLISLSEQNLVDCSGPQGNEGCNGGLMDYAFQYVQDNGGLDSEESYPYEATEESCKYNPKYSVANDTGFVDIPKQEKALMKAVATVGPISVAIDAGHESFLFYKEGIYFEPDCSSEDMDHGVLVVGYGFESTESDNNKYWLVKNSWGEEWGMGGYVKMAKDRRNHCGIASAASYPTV
Chain of rhinovirus HRV3C protease (P03303 1538-1719 limits assumed): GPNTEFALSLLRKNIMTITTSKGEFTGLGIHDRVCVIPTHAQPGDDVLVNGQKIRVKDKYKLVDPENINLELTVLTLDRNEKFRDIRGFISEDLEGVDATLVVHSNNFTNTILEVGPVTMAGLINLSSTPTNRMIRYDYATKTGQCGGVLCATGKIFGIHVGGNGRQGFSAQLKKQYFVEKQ

Regarding `CC(C)(C)NC(=O)N[C@H](C(=O)N1C[C@H]2[C@@H]([C@H]1C(=O)NC(CC1CCC1)C(=O)C(N)=O)C2(C)C)C(C)(C)C` (some centres unmarked) [Boceprevir], the IC50 was greater than 100000 nM in experiment [1] and 2.3 µM against Human Cathepsin L.

Take `CCOC(=O)/C=C/[C@H](C[C@@H]1CCNC1=O)NC(=O)[C@@H](CC(=O)[C@@H](NC(=O)c1cc(C)on1)C(C)C)Cc1ccc(F)cc1` [Rupintrivir]: the IC50 turned out to be 1.04 nM in experiment [1] and 4.4 µM at Human Cathepsin L. In addition, the “inhibition of 3CLpro (in words)” value on SARS-CoV-2 3CLpro is given as “no observed inhibition”.
